In the RNAGym collection of RNA variant scans (doi:10.1038/s41586-018-0170-7):

B1: tRNA (parent)
chain: GUUCCGUUGGCGUAAUGGUAACGCGUCUCCCUCCUAAGGAGAAGACUGCGGGUUCGAGUCCCGUACGGAACG

Variants of: B1
Experiment: yeast fitness, log relative to wild type (ln ratio); higher = fitter; tRNA-Arg(CCU), competitive growth, 37 C, 1 M NaCl
In short: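 Fitness is the natural log of a genotype's generation count divided by that of the wild type. A combinatorial library of tRNA-Arg(CCU) variants sat on a HIS3 centromeric plasmid in BY4742 lacking the chromosomal gene, from two independent transformations. Pools grew 4 generations in SC-HIS at 30 °C, then ~6.5 generations (~26.5 h) in SC-HIS 1M NaCl at 37 °C, with three outputs per input. Generations came from OD-scaled log2 output/input frequency, inverse-variance weighted across replicates, with variants counted by 125 bp paired-end Illumina sequencing.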

Variant	yeast fitness (ln)
G1A U2G C27U A43C A69G A70G	-0.263
G1A U2G C27U A43C A69G A70U	-0.281
G1A U2C G6U A43C C46U C66A A70G	-0.000562
G1A U2C G6U A43C C46U C66A A70U	-0.177
G1A U2C G6U C66U A70G	-0.302
G1A U2C G6U C66U A70U	-0.153
G1A U2G A43C C66A A70U C71U	-0.396
G1A U2C G6U C27U C46U C71U	-0.0687
G1A U2G A43C C46U A70G C71U	-0.342
G1A U2C G6U A43C C46U C66A A70U C71U	-0.425
G1A U2G A43C C46U C66A A70U C71U	-0.168
G1A U2C G6U C27U A43C A70U C71U	-0.294
G1A U2C G6U A43C C46U C66U A69G A70G C71U	-0.201
G1A U2C G6A C66U A69G C71U	-0.31
G1A U2C G6A C46U A70G	-0.179
G1A U2C G6A C46U A70U	-0.0702
G1A U2C G6A C66U	-0.121
G1A U2C G6U C27U A43C C46U C66A A70G	-0.15
G1A U2C G6U C27U A43C C46U C66A A70U	-0.0771
G1A U2C G6U C27U A43C A70G C71U	-0.22
G1A U2C G6A C27U C46U A69G A70U	-0.07

Variant	yeast fitness (ln)
G1A U2G A43C A70U	-0.33
G1A U2G A43C A70G	-0.108
G1A U2C G6U C66U A69G A70G C71U	-0.221
G1A U2G A43C C46U C66A A70G	-0.26
G1A U2G A43C C46U C66A A70U	-0.125
G1A U2G A43C C46U C66U A70G C71U	-0.243
G1A U2C G6U C27U A43C C46U	-0.0772
G1A U2C G6U A43C C46U A70U	-0.0463
G1A U2G A43C A69G C71U	-0.219
G1A U2C G6A C27U A43C C46U C66U A69G A70U C71U	-0.555
G1A U2C G6A C46U C66A A69G A70G C71U	-0.172
G1A U2C G6U C27U A43C C46U A70G C71U	-0.198
G1A U2C G6A C27U C46U A70G C71U	-0.0986
G1A U2G A43C C46U C66U C71U	-0.223
G1A U2C G6A C46U C66A A70G C71U	-0.105
G1A U2C G6U C66A A70G	-0.0212
G1A U2C G6U C66A A70U	-0.234
G1A U2C G6U C27U A43C C71U	-0.263
G1A U2C G6A C27U A43C C66U A70G C71U	-0.0683
G1A U2C G6A C27U C66U A70G	-0.128
G1A U2C G6A C27U C66U A70U	-0.141

Variant	yeast fitness (ln)
G1A U2C G6U C27U C46U C66U A70U	-0.128
G1A U2C G6U C27U C46U C66U A70G	-0.203
G1A U2G A43C C46U C71U	-0.115
G1A U2C G6U C27U C46U A69G A70U C71U	-0.392
G1A U2C G6U C27U A69G A70G C71U	-0.22
G1A U2C G6U A43C C66A A70G	-0.0507
G1A U2G A43C C66U A70U C71U	-0.333
G1A U2C G6U C27U C46U A70U C71U	-0.13
G1A U2G A43C C46U C66A C71U	-0.138
G1A U2C G6U C27U C66U A69G A70G C71U	-0.251
G1A U2G C27U A43C C46U A70U C71U	-0.0479
G1A U2C G6U C27U A43C C46U A70U C71U	-0.177
G1A U2C G6A C46U C71U	-0.108
G1A U2C G6U C27U C46U C66U A70U C71U	-0.284
G1A U2G A43C C46U C66U	-0.116
G1A U2G A43C C46U C66A	-0.156
G1A U2C G6A C27U C46U A70G	-0.0476
G1A U2C G6A C27U C46U A70U	-0.0702
G1A U2C G6A C46U C66U C71U	-0.0596
G1A U2C G6A C46U C66U A70U	-0.182
G1A U2C G6A C46U C66U A70G	-0.0233

Variant	yeast fitness (ln)
G1A U2G A69G C71U	-0.135
G1A U2C G6A C46U A70G C71U	-0.00868
G1A U2G C27U A43C	-0.182
G1A U2C G6A C66U A69G A70U	-0.0166
G1A U2C G6A C66U A69G A70G	-0.0913
G1A U2C G6U C71U	-0.159
G1A U2C G6U C66A A70G C71U	-0.0113
G1A U2C G6U A43C C66U A70G C71U	-0.335
G1A U2C G6A C27U A70G C71U	-0.273
G1A U2C G6U C46U A70G C71U	-0.00847
G1A U2C G6A C27U C46U C66U A69G A70U C71U	-0.327
G1A U2C G6A C46U C66U A69G A70U	-0.0207
G1A U2C G6A C46U C66U A69G A70G	-0.0859
G1A U2G A43C C46U C66A A69G A70U	-0.252
G1A U2G C27U A43C C46U C66A A69G A70G C71U	-0.269
G1A U2C G6U C46U C66A A70U C71U	-0.0961
G1A U2C G6U C46U C71U	-0.111
G1A U2C G6U C27U A43C C46U C66U A70G C71U	-0.0871
G1A U2C G6U A43C C66U A69G A70G C71U	-0.344
G1A U2G A43C C66A A70G	-0.241
